Calls of active or inactive are those of the source. The rule behind the calls is not given here.
Key:
[1] = Effect on behavioral activity in STZ-induced mouse model of Alzheimer's disease assessed as rearing at 30 mg/kg, ip treated from 3 to 12 days by open field test (reference value: 53.60 +/- 1.62); format: ADME, organism-based; details: in vivo, time 3-12 day
Mus musculus [2] = experiment: Antioxidant activity in STZ-induced mouse model of Alzheimer's disease assessed as reduction in TBARS level in brain at 30 mg/kg, ip treated from 3 to 12 days starting from 3 days post initial STZ stimulation and measured on day 17 by spectrophotometric method; format: functional, organism-based; details: time 3-12 day
Method in brief: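 After the final behavioural test, brain homogenate (phosphate buffer pH 7.4, 3000g for 15 min) used for TBARS. The mixture was vortexed and centrifuged at 4000g for 10 min. The organic layer was read at 532 nm.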

Mus musculus [3] = experiment: Anxiolytic-like activity in STZ-induced mouse model of Alzheimer's disease assessed as open arm time permanency at 30 mg/kg, ip treated from 3 to 12 days starting from 3 days post initial STZ stimulation and measured on day 14 by elevated plus maze test (reference value: 37.6%); format: functional; details: time 3-12 day
Mus musculus [4] = experiment: Anxiolytic-like activity in STZ-induced mouse model of Alzheimer's disease assessed as open arm frequency at 30 mg/kg, ip treated from 3 to 12 days starting from 3 days post initial STZ stimulation and measured on day 14 by elevated plus maze test (reference value: 51.17%); format: functional; details: time 3-12 day
Acetylcholinesterase = Acetylcholinesterase (Homo sapiens, UniProt P22303); experiment: Inhibition of AChE (unknown origin) using acetylthiocholine iodide as substrate preincubated for 15 mins followed by substrate addition and measured after 30 mins by Ellman's method
[5] = Effect on locomotory activity in STZ-induced mouse model of Alzheimer's disease assessed as number of crossing 30 mg/kg, ip treated from 3 to 12 days by open field test (reference value: 114.00 +/- 3.12); format: organism-based; details: in vivo, time 3-12 day
Mus musculus [6] = experiment: Antioxidant activity in STZ-induced mouse model of Alzheimer's disease assessed as increase in GSH level in brain at 30 mg/kg, ip treated from 3 to 12 days starting from 3 days post initial STZ stimulation and measured on day 17 by spectrophotometric method; format: functional, organism-based; details: time 3-12 day
Method in brief: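 Brains collected one day after the last behavioural test, homogenized in phosphate buffer pH 7.4 and spun at 3000g for 15 min. Whole-brain GSH in the supernatant measured by a modified Beutler method, absorbance at 412 nm. Quantified against a GSH standard curve (5–50 μg); expressed as nmol GSH/mg protein.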

Mus musculus [7] = experiment: Antialzheimer activity in streptozotocin-induced mouse model of memory impairment assessed as median time of avoidance latency descent at 30 mg/kg, ip treated from 3 to 12 days starting from 3 days post initial STZ stimulation and measured on day 16 by avoidance test (reference value: 14 sec); format: functional; details: time 3-12 day
Method in brief: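 3-month-old female mice (25.0–30.0 g), STZ given i.c.v. as 3 μL of 2.5 mg mL-1 solution, repeated after 48 h. Vehicle or compound dosed i.p. until day 12. Training: shock 0.4 mA for 2 s on stepping down from the platform. Next-day test session without shock; descent latency timed. Reported as median with interquartile interval. N = 8–10 per group.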

[8] = Effect on locomotory activity in STZ-induced mouse model of Alzheimer's disease assessed as number of crossing 0.5 mg/kg, ip treated from 3 to 12 days by open field test (reference value: 114.00 +/- 3.12); format: organism-based; details: in vivo, time 3-12 day
Mus musculus [9] = experiment: Antialzheimer activity in streptozotocin-induced mouse model of memory impairment assessed as median time of avoidance latency descent at 0.5 mg/kg, ip treated from 3 to 12 days starting from 3 days post initial STZ stimulation and measured on day 16 by avoidance test (reference value: 14 sec); format: functional; details: time 3-12 day
[10] = Effect on behavioral activity in STZ-induced mouse model of Alzheimer's disease assessed as rearing at 0.5 mg/kg, ip treated from 3 to 12 days by open field test (reference value: 53.60 +/- 1.62); format: organism-based; details: in vivo, time 3-12 day
Mus musculus [11] = experiment: Anxiolytic-like activity in STZ-induced mouse model of Alzheimer's disease assessed as open arm time permanency at 0.5 mg/kg, ip treated from 3 to 12 days starting from 3 days post initial STZ stimulation and measured on day 14 by elevated plus maze test (reference value: 37.6%); format: functional; details: time 3-12 day
Method in brief: (§1)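 Female mice given STZ i.c.v. twice (48 h apart) were treated i.p. until day 12. Each mouse was placed in the centre of the elevated plus maze facing a closed arm and observed for 5 min. N about 8–10 per group.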

Mus musculus [12] = experiment: Anxiolytic-like activity in STZ-induced mouse model of Alzheimer's disease assessed as open arm frequency at 0.5 mg/kg, ip treated from 3 to 12 days starting from 3 days post initial STZ stimulation and measured on day 14 by elevated plus maze test (reference value: 51.17%); format: functional; details: time 3-12 day; method in brief: as §1

Acetylcholinesterase, sequence (P22303 whole entry): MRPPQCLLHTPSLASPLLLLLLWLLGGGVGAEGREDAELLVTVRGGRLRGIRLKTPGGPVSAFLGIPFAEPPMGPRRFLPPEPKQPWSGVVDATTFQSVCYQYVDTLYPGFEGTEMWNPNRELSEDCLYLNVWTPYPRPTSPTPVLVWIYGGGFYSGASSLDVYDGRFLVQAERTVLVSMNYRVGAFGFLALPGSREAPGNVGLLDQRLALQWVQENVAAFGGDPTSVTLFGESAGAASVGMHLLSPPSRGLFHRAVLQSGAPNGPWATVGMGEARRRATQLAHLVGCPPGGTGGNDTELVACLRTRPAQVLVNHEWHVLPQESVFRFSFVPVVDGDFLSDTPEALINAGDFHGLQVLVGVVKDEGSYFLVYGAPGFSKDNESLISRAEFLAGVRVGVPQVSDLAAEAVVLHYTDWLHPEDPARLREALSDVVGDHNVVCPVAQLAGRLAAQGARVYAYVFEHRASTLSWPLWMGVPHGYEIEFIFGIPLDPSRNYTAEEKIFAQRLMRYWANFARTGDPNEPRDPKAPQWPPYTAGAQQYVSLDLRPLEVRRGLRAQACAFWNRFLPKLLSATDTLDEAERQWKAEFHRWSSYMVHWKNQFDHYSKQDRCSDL

Row | SMILES | Activity [1] | Activity (Mus musculus [2]) | Activity (Mus musculus [3]) | Activity (Mus musculus [4]) | IC50 (Acetylcholinesterase) | Activity [5] | Activity (Mus musculus [6]) | Time (Mus musculus [7]) | Activity [8] | Time (Mus musculus [9]) | Activity [10] | Activity (Mus musculus [11]) | Activity (Mus musculus [12])
1 | Cc1cc(S(=O)(=O)Nc2cnccn2)c(C(C)C)cc1O | 50.17 | Active | 19.3% | 47.7% | 7.34 µM | 108.34 | Active | 80 s | – | – | – | – | –
2 | Cc1cc(S(=O)(=O)NN)c(C(C)C)cc1O | 44.18 | Active | 17.1% | 43.31% | 9.24 µM | 98.45 | Active | 130 s | – | – | – | – | –
3 | COc1ccc2c3c1O[C@H]1C[C@@H](O)C=C[C@@]31CCN(C)C2 [GALANTAMINE] | – | – | – | – | – | – | – | – | 122.5 | 122.5 s | 54.23 | 6.6% | 22.3%
4 | Cc1cc(S(=O)(=O)N2CCOCC2)c(C(C)C)cc1O | 43.8 | Active | 14.3% | 25.11% | 5.64 µM | 116.3 | Active | 116.5 s | – | – | – | – | –
5 | Cc1cc(S(=O)(=O)Nc2ccccc2O)c(C(C)C)cc1O | 44.56 | Active | 42% | 41.9% | 8.74 µM | 107 | Active | 107 s | – | – | – | – | –
6 | Cc1ccc(C(C)C)cc1O [CARVACROL] | – | – | – | – | 284 µM | – | – | – | – | – | – | – | –
7 | Cc1cc(S(=O)(=O)NCc2ccccn2)c(C(C)C)cc1O | 46.17 | – | 76% | 69.44% | 6.99 µM | 102.45 | – | 72 s | – | – | – | – | –

Source: ChEMBL document CHEMBL4673177, “Structure-activity relationships of sulfonamides derived from carvacrol and their potential for the treatment of Alzheimer''s disease” (RSC Med Chem, 2020)
